The text below walks through data of ChEMBL document CHEMBL4002604, “Evaluation of biological properties of 3,3',4,4'-benzophenonetetracarboxylic dianhydride derivatives and their ability to inhibit hexokinase activity” (2017).

Assay [1] concerns the target T1, Hexokinase-2 (Mus musculus) (UniProt O08528).
T1 sequence (whole entry): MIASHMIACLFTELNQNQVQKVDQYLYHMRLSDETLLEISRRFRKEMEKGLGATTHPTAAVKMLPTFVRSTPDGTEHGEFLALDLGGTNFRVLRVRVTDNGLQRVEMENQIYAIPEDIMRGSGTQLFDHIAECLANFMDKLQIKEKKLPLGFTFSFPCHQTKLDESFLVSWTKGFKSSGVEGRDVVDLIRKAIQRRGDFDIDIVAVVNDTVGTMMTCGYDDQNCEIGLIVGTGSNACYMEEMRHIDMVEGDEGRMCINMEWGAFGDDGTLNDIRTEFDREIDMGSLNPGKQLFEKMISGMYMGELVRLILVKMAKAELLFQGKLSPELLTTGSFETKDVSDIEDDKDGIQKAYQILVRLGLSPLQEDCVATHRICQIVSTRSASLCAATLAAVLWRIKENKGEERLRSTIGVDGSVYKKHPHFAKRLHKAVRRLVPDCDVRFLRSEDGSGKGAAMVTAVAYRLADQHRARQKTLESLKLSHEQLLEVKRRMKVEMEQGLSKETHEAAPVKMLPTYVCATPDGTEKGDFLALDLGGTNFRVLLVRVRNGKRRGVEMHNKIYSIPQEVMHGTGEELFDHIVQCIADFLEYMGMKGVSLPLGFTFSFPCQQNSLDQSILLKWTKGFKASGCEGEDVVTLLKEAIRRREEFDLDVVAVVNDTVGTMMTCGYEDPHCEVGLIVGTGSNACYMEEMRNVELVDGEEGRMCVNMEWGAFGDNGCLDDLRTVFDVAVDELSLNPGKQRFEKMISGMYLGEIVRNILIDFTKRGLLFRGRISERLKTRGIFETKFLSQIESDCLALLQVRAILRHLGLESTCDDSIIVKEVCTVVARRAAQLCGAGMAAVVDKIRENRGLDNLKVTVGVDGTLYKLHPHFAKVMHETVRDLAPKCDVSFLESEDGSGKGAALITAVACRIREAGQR
As to the kind of experiment: Inhibition of HK2 isolated from mouse undifferentiated P19 cell lysates at […] using [U-14C]-labeled glucose as substrate in presence of ATP and NADP by G6PD enzyme coupled spectrophotometric assay. The procedure, abridged:
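Hexokinase activity measured in supernatant of freshly prepared, centrifuged lysates of undifferentiated P19 cells. Buffer was 100 mM Tris-HCl pH 8.0 with 0.5 mM EDTA, 10 mM MgCl2, 2 mM glucose, 0.1 mM NADP and 0.1 U/ml G6PD. After 10 min preincubation at 37°C, 10 mM ATP was added to start the reaction. NADPH formation was followed at 340 nm. Four independent experiments, ≥4 repeats each.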

Assay [2] has as its system P19. The experiment in a line: Cytotoxicity against differentiated mouse P19 cells assessed as metabolic activity at 1 to 100 uM after 48 hrs by resazurin assay relative to control. The assay is classed as functional. The procedure, abridged: (§1)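 Metabolic activity by resazurin reduction in undifferentiated (P19SCs) or differentiated (P19dCs) P19 cells. Exposure to 1, 10 or 100 µM for 24, 48 or 72 h. Read-out relative to untreated control. Significance vs control at p<0.05.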
On the technique in general: Resazurin is reduced to fluorescent resorufin, in cell work by metabolically active cells.

Assay [3] concerns P19. The experiment in a line: Cytotoxicity against differentiated mouse P19 cells assessed as metabolic activity at 1 to 100 uM after 72 hrs by resazurin assay relative to control. It counts as functional. The procedure, abridged: as §1
Assay [4] has as its system P19. The experiment in a line: Cytotoxicity against undifferentiated mouse P19 cells assessed as metabolic activity at 1 to 100 uM after 48 hrs by resazurin assay relative to control. It counts as functional. The procedure, abridged:
as §1

In assay [5] the test system is P19. The experiment in a line: Cytotoxicity against differentiated mouse P19 cells assessed as cell mass at 1 to 100 uM after 24 hrs by SRB assay relative to control. It counts as functional. In a few lines: (§2)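 Cell mass by SRB assay in P19 cells (CRL-1825), either undifferentiated (P19SCs) or differentiated (P19dCs). Cells exposed to 1, 10 or 100 µM for 24, 48 or 72 h. Values expressed relative to untreated control. Means ± SD from at least 4 independent measurements, 6 repeats each. Significance vs control at p<0.05.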
On the technique in general: Sulforhodamine B stains cellular protein and so reports cell mass.

Assay [6] deals with P19. The experiment in a line: Cytotoxicity against differentiated mouse P19 cells assessed as cell mass at 1 to 100 uM after 48 hrs by SRB assay relative to control. It counts as functional. In a few lines:
as §2

Assay [7] relates to P19. As to the kind of experiment: Cytotoxicity against undifferentiated mouse P19 cells assessed as cell mass at 1 to 100 uM after 48 hrs by SRB assay relative to control. It counts as functional. In a few lines:
as §2

Assay [8] relates to P19. As to the kind of experiment: Cytotoxicity against undifferentiated mouse P19 cells assessed as metabolic activity at 1 to 100 uM after 72 hrs by resazurin assay relative to control. The assay is classed as functional. In a few lines:
as §1

Assay [9] deals with P19. As to the kind of experiment: Cytotoxicity against undifferentiated mouse P19 cells assessed as cell mass at 1 to 100 uM after 72 hrs by SRB assay relative to control. The assay is classed as functional. The procedure, abridged:
as §2

For assay [10], the system named is P19. As to the kind of experiment: Cytotoxicity against differentiated mouse P19 cells assessed as cell mass at 1 to 100 uM after 72 hrs by SRB assay relative to control. The assay is classed as functional. The procedure, abridged:
as §2

Assay [11] relates to P19. As to the kind of experiment: Cytotoxicity against undifferentiated mouse P19 cells assessed as metabolic activity at 1 to 100 uM after 24 hrs by resazurin assay relative to control. The assay is classed as functional. In a few lines: as §1
Assay [12] relates to P19. As to the kind of experiment: Cytotoxicity against differentiated mouse P19 cells assessed as metabolic activity at 1 to 100 uM after 24 hrs by resazurin assay relative to control. The assay is classed as functional. The procedure, abridged: as §1
Assay [13] deals with P19. The experiment in a line: Cytotoxicity against undifferentiated mouse P19 cells assessed as cell mass at 1 to 100 uM after 24 hrs by SRB assay relative to control. The assay is classed as functional. The procedure, abridged: as §2

Activity calls are given as the source filed them. No cut-off for these calls is given here.

In the case of `OC[C@H]1OC(O)C[C@@H](O)[C@@H]1O` (stereo partly drawn), in assay [1], the inhibition entry is “Active”. Further, the Activity stood at 101.7% in the assay with P19 [2]; 94.4% in the assay on P19 [3]; 91.2% with P19 [4]; 90.5% with P19 [5]; 93.6% with P19 [6]; 99.6% in the assay with P19 [7]. Also, the Activity was 101.3% with P19 [8]; 103.8% in the assay with P19 [9]; 97.4% in the assay with P19 [10]; 100.1% in the assay with P19 [11]; 90.5% in the assay with P19 [12]; 120.4% in the assay with P19 [13].
